Measured values as given in ChEMBL document CHEMBL1126987, “Modulation of GABAA receptor function by benz[e]indenes and phenanthrenes” (J Med Chem, 1993).
Activity calls are given as the source filed them. No cut-off for these calls is given here.

Tests used:
[1] = target: GABA-A receptor; anion channel; assay: Inhibition of GABA-A receptor by displacement of 35[S]-TBPS; type: protein-complex assay, Rattus norvegicus
How it was run: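 [35S]-TBPS displacement on rat brain membranes, with compounds dissolved in DMSO at a final assay concentration of 0.25%. IC50 was obtained by logistic analysis.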

[2] = target: T1, GABA-A receptor; anion channel (Rattus norvegicus) (UniProt O09028+P15431+P18506+P18508+P19969+P20236+P23574+P23576+P28471+P28473+P30191+P62813+P63079+P63138+Q91ZM7+Q9ES14); assay: (§1) Percent response with 1 uM GABA relative to current produced by 1 uM GABA alone in rat hippocampal cells; type: functional, cell-based; conditions: Hippocampus
How it was run: (§2)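 Whole-cell patch clamp on rat hippocampal cells. Current with 1 μM GABA plus 1 μM compound is expressed as percent of the current from 1 μM GABA alone.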

[3] = target: T1, GABA-A receptor; anion channel (Rattus norvegicus); assay: Maximal binding constant (Bmax) determined in Scatchard analysis of 35[S]-TBPS binding.; type: protein-complex assay
How it was run: (§3)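 Scatchard analysis of [35S]-TBPS binding to rat brain membranes, with compounds dissolved in DMSO at a final assay concentration of 0.25%. Run in triplicate with triplicate determinations per point. Kd and Bmax were taken from linear regression of Scatchard-transformed data. TBPS alone vs TBPS plus test compound was compared by Student's t test.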

[4] = target: T1, GABA-A receptor; anion channel (Rattus norvegicus); assay: Percent response without GABA relative to current produced by 1 uM GABA alone in rat hippocampal cells (gated current); type: functional, cell-based; conditions: Hippocampus
How it was run: (§4)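 Whole-cell patch clamp on rat hippocampal cells. Current gated by 10 μM compound without GABA is expressed as percent of the current evoked by 1 μM GABA on the same cell.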

[5] = target: GABA-A receptor; anion channel; assay: Dissociation constant (Kd) determined in Scatchard analysis of 35[S]-TBPS binding.; type: protein-complex assay, Rattus norvegicus; how it was run: as §3
[6] = target: Gamma-aminobutyric acid receptor subunit gamma-1 (Rattus norvegicus) (UniProt P23574); assay: as §1; type: functional, cell-based; conditions: Hippocampus; how it was run: as §2
Gamma-aminobutyric acid receptor subunit gamma-1 (Rattus norvegicus), sequence (P23574 whole entry): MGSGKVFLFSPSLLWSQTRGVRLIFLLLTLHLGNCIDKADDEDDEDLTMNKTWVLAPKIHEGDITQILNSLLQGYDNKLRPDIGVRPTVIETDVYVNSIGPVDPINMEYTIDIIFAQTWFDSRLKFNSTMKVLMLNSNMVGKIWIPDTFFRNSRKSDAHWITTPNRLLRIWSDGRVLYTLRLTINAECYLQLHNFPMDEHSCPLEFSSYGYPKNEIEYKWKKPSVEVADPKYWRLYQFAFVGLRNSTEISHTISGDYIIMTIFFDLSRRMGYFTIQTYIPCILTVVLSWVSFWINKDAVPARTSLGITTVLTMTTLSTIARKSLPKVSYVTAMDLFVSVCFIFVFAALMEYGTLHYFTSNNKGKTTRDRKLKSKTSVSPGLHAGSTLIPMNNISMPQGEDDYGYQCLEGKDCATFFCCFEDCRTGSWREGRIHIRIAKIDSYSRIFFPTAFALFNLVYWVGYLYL

[7] = target: Gamma-aminobutyric acid receptor subunit gamma-1 (Rattus norvegicus) (UniProt P23574); assay: Percent response without GABA relative to current produced by 1 uM GABA alone in rat hippocampal cells (No response); type: functional, cell-based; conditions: Hippocampus; how it was run: as §4

Compound | IC50 [1] | Response [2] | Bmax (pM (mg of protein)-1) [3] | Activity [4] | Kd [5] | Response [6] | Activity [7]
CC(=O)[C@H]1CCC2C3CC[C@@H](CCO)CC3CC[C@@]21C (some centres not stated) | 5.82 µM | 489% | 1.04 |  |  |  | 
CC(=O)[C@@]1(C)CCC2C(CC[C@H]3C[C@H](O)CC[C@]23C)C1 (some centres not stated) | 7.06 µM | 108% |  |  |  |  | 
C[C@]1(CC#N)CCC2C(CC[C@H]3C[C@H](O)CC[C@]23C)C1 (some centres not stated) | 3.27 µM | 106% |  | 8 |  |  | 
CC(=O)C1CC[C@H]2[C@@H]3CC[C@H]4C[C@H](O)CC[C@]4(C)[C@H]3CC[C@]12C (some centres not stated) | 0.18 µM | 195% | 1.22 | 30 | < 0.08 µM |  | 
C[C@]12CCC3C[C@H](CCO)CCC3C1CCC2=O (some centres not stated) | 44.1 µM | 127% |  |  |  |  | 
CC(=O)C[C@@]1(C)CCC2C(CC[C@H]3C[C@H](O)CC[C@]23C)C1 (some centres not stated) | 3.98 µM | 113% | 1.15 | 1 |  |  | 
C[C@]12CCC3C[C@H](CCO)CCC3C1CC[C@@H]2C#N (some centres not stated) | 4.5 µM |  |  |  |  | 346% | inactive
